Measured values as given in ChEMBL document CHEMBL1134792, “Antimitotic antitumor agents: synthesis, structure-activity relationships, and biological characterization of N-aryl-N'-(2-chloroethyl)ureas as new selective alkylating agents” (J Med Chem, 2001).
Activity calls are given as the source filed them. No cut-off for these calls is given here.

Legend:
CHO [1] = test: Dose required to inhibit cell growth was determined against CHO cell line; type: functional, cell-based; conditions: Cricetulus griseus
In short: (§1)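 Alamar Blue growth assay. (1–5) × 10^3 cells per well preincubated 24 h, then exposed to increasing drug concentrations for 72 h at 37 °C. Medium replaced with PBS containing 20% Alamar Blue, fluorescence read at 485/590 nm. IC50 is the dose inhibiting growth by 50%.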

[2] = biological target: T1, Glutathione reductase, mitochondrial (Homo sapiens) (UniProt P00390); test: Glutathione reductase activity was measured after incubation with a conc. of 500 uM; type: functional
T1 sequence (whole entry): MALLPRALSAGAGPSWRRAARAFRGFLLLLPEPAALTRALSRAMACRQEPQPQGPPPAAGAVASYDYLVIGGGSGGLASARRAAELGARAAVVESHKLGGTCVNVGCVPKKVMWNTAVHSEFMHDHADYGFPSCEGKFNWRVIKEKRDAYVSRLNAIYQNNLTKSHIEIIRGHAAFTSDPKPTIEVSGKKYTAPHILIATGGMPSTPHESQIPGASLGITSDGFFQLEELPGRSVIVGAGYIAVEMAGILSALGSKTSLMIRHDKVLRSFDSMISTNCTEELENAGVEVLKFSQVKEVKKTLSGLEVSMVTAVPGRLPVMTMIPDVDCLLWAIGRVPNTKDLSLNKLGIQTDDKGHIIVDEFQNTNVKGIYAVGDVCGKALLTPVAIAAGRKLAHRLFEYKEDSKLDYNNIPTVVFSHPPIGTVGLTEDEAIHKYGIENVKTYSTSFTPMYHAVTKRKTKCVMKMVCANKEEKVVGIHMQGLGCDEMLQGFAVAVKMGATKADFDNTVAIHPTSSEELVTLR
In short: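 Purified glutathione reductase (0.016 U/mL) with 100 µM NADPH, 1 mM EDTA, 1 mg/mL BSA and 500 µM drug (from 2% ethanol solution) in 0.1 M phosphate pH 7.4, preincubated 60 min at 30 °C. GSSG was then added for 60 min at 30 °C. Activity is the […] over 3 min, as % of no-drug control, in triplicate.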

HT-29 [3] = test: Dose required to inhibit cell growth was determined against HT-29 cell line of human adenocarcinoma; type: functional, cell-based; in short: as §1
K562 [4] = test: Dose required to inhibit cell growth was determined against K562 cell line of chronic myelogenous leukemia; type: functional, cell-based; conditions: Homo sapiens; in short: as §1
L1210 = test: Dose required to inhibit cell growth was determined against L1210 cell line of murine lymphocytotic leukemia; type: functional, cell-based; conditions: Mus musculus; in short: as §1
MDA-MB-231 [5] = test: (§2) DNA damages caused in MDA-MB-231 cells after 2 hr exposure to a concentration of 400 uM; type: functional, Homo sapiens
In short: (§3)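 Growing MDA-MB-231 cells held 2 h at 37 °C in medium with or without 400 μM compound. Cells washed in cold PBS and lysed in Tris/SDS/EDTA/deferoxamine/proteinase K buffer. DNA isolated by salting out, then 3'-end labeled by T4 DNA polymerase nucleotide exchange. Incorporated radioactivity measured by dot filtration, expressed as dCps exchanged/ng DNA. Means ± SD, ≥3 determinations.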

MDA-MB-231 [6] = test: Dose required to inhibit cell growth was determined against MDA-MB-231 cell line of human non-hormone dependent breast carcinoma; type: functional, cell-based; in short: as §1
P388 [7] = test: Dose required to inhibit cell growth was determined against P388D1 cell line of murine lymphocytotic leukemia; type: functional, cell-based; conditions: Mus musculus; in short: as §1
[8] = Glutathione activity was measured after incubation with a conc. of 500 uM
In short: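 Cell-free thiol assay. GSH 500 µM with 1 mM EDTA and 500 µM drug (from 2% ethanol solution) in 0.1 M phosphate buffer pH 7.4, 60 min at room temperature. DTNB (0.133 mM) was then added and A412 read. Reported as % of no-drug control, in triplicate.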

CHO [9] = test: Dose required to inhibit cell growth was determined against CHO cell line; Not active represents IC50 >400 uM; type: functional, cell-based; conditions: Cricetulus griseus
In short: (§4)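 Alamar Blue growth-inhibition assay. Cells ((1–5) × 10³ per well) were preincubated for 24 h, then exposed to increasing drug concentrations for 72 h at 37 °C. Alamar Blue (20%) was added and fluorescence read at ex 485 / em 590 nm. IC50 is the dose inhibiting growth by 50%. Means of ≥3 independent determinations.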

HT-29 [10] = test: Dose required to inhibit cell growth was determined against HT-29 cell line of human adenocarcinoma; Not active represents IC50 >400 uM; type: functional, cell-based; in short: as §4
MDA-MB-231 [11] = test: Dose required to inhibit cell growth was determined against MDA-MB-231 cell line of human non-hormone dependent breast carcinoma; Not active represents IC50 >400 uM; type: functional, cell-based; in short: as §4
HT-29 [12] = test: Dose required to inhibit cell growth was determined against HT-29 cell line of human adenocarcinoma; NA= Not active represents IC50 >400 uM; type: functional, cell-based; in short: as §4
MDA-MB-231 [13] = test: Dose required to inhibit cell growth was determined against MDA-MB-231 cell line of human non-hormone dependent breast carcinoma; NA= Not active represents IC50 >400 uM; type: functional, cell-based; in short: as §4
LoVo [14] = test: Dose required to inhibit cell growth was determined against LoVo cell line of human adenocarcinoma; NA= Not active represents IC50 >400 uM; type: functional, cell-based; in short: as §4
P388 [15] = test: Dose required to inhibit cell growth was determined against P388D1 cell line of murine lymphocytotic leukemia; NA= Not active represents IC50 >400 uM; type: functional, cell-based; conditions: Mus musculus; in short: as §4
MDA-MB-231 [16] = test: Beta tubulin alkylation activity in MDA-MB-231 cells; type: functional, Homo sapiens; set-up: concentration or dose not given beside the values
In short: (§5)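 MDA-MB-231 cells (~5 × 10^6), exponentially growing, exposed to 30 μM compound for 24 h at 37 °C. Lysed in Laemmli buffer, run on 10% SDS-PAGE, immunoblotted with anti-β-tubulin (TUB 2.1, 1:500) and peroxidase anti-mouse secondary, ECL detection. Normal and alkylated band densities integrated to give % alkylated β-tubulin. Representative of three experiments.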

MDA-MB-231 [17] = test: as §2; type: functional; in short: as §3
LoVo [18] = test: Dose to inhibit cell growth determined against LoVo cell line of human adenocarcinoma; type: functional, cell-based; in short: as §1
[19] = Alkylating activity by using 4-(4-nitrobenzyl)-pyridine(NBP) colorimetric assay
In short: (§6)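 NBP colorimetric assay. Drug at 400 nmol/mL in ethanol was mixed with 10% NBP in ethanol and 50 mM sodium acetate pH 4.3, then heated at 80 °C for 60, 90, 120 or 150 min. Samples were chilled and basified with KOH/ethanol, and A570 was read against a drug-free blank. The alkylation rate (A570/min) is the slope of a linear regression of absorbance vs time. Mean ± SD of ≥3 independent experiments.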

CHO [20] = test: Dose required to inhibit cell growth was determined against CHO cell line; NA= Not active represents IC50 >400 uM; type: functional, cell-based; conditions: Cricetulus griseus; in short: as §4
LoVo [21] = test: Dose required to inhibit cell growth was determined against LoVo cell line a human colon adenocarcinoma; NA= Not active represents IC50 >400 uM; type: functional, cell-based; in short: as §4
[22] = Alkylating activity by using 4-(4-nitrobenzyl)-pyridine (NBP) colorimetric assay; in short: as §6
MDA-MB-231 [23] = test: DNA damages caused in MDA-MB-231 cells after 2 hr compound exposure to 400 uM concentration; type: functional, Homo sapiens; in short: as §3
K562 [24] = test: Dose required to inhibit cell growth was determined against K562 cell line of chronic myelogenous leukemia; Not active represents IC50 >400 uM; type: functional, cell-based; conditions: Homo sapiens; in short: as §4
MDA-MB-231 [25] = test: Beta tubulin alkylation activity in MDA-MB-231 cells; not determined; type: functional, Homo sapiens; in short: as §5
[26] = Alkylating activity using 4-(4-nitrobenzyl)-pyridine(NBP) colorimetric assay

O=NN(CCCl)C(=O)NCCCl [CARMUSTINE]
IC50 (CHO [1]): 8.2 µM | Activity [2]: 20% | IC50 (HT-29 [3]): 17 µM | IC50 (K562 [4]): 9 µM | IC50 (L1210): 4.5 µM | DNA damage (MDA-MB-231 [5]): 19.9 10e7 exchanged dCps (ng of DNA) | IC50 (MDA-MB-231 [6]): 7.4 µM | IC50 (P388 [7]): 5.9 µM | Activity [8]: 50%

CNC(=O)Nc1ccc(C(C)C)cc1
NA (CHO [9]): inactive | NA (HT-29 [10]): inactive | IC50 (K562 [4]): 198 µM | IC50 (L1210): 135 µM | NA (MDA-MB-231 [11]): inactive

O=C(NCCCl)Nc1cccc2c1CCCC2
IC50 (CHO [1]): 56 µM | NA (HT-29 [12]): inactive | IC50 (K562 [4]): 76 µM | IC50 (L1210): 55 µM | NA (MDA-MB-231 [13]): inactive | NA (LoVo [14]): inactive | NA (P388 [15]): inactive

O=C(NCCCl)Nc1ccc2c(c1)CCC2
IC50 (CHO [1]): 10 µM | IC50 (HT-29 [3]): 10 µM | IC50 (K562 [4]): 5.5 µM | IC50 (L1210): 5 µM | Activity (MDA-MB-231 [16]): 43% | IC50 (MDA-MB-231 [6]): 10 µM | DNA damage (MDA-MB-231 [17]): 2.37 10e7 exchanged dCps (ng of DNA) | IC50 (LoVo [18]): 5.1 µM | IC50 (P388 [7]): 7.3 µM | Activity [19]: 3.5 A570 min-1

CCC(C)c1ccc(NC(=O)NC)cc1 (configuration not stated)
NA (CHO [9]): inactive | NA (HT-29 [10]): inactive | IC50 (K562 [4]): 142 µM | IC50 (L1210): 62 µM | NA (MDA-MB-231 [11]): inactive

Cc1cc(C)nc(NC(=O)NCCCl)c1
NA (CHO [20]): inactive | IC50 (K562 [4]): 113 µM | IC50 (L1210): 144 µM | IC50 (MDA-MB-231 [6]): 50 µM | NA (LoVo [14]): inactive | NA (P388 [15]): inactive

O=C(NCCCl)Nc1ccc2ccccc2c1
IC50 (CHO [1]): 7.2 µM | IC50 (HT-29 [3]): 5.5 µM | IC50 (K562 [4]): 3 µM | IC50 (L1210): 3 µM | Activity (MDA-MB-231 [16]): 47% | DNA damage (MDA-MB-231 [5]): 1.89 10e7 exchanged dCps (ng of DNA) | IC50 (MDA-MB-231 [6]): 6.1 µM | IC50 (LoVo [18]): 6.2 µM | IC50 (P388 [7]): 5.3 µM

O=C(NCCCl)Nc1ccccc1
IC50 (HT-29 [3]): > 100 µM | IC50 (K562 [4]): > 100 µM | IC50 (L1210): 57 µM | Activity (MDA-MB-231 [16]): 0% | IC50 (MDA-MB-231 [6]): 140 µM | NA (LoVo [21]): inactive | NA (P388 [15]): inactive

CCNC(=O)Nc1ccc(C(C)C)cc1
NA (CHO [9]): inactive | NA (HT-29 [10]): inactive | IC50 (K562 [4]): 142 µM | IC50 (L1210): 35 µM | NA (MDA-MB-231 [11]): inactive

O=C(O)CCCc1ccc(N(CCCl)CCCl)cc1 [CHLORAMBUCIL]
IC50 (CHO [1]): 30 µM | IC50 (HT-29 [3]): > 100 µM | IC50 (K562 [4]): 11 µM | IC50 (L1210): 3 µM | DNA damage (MDA-MB-231 [5]): 12.7 10e7 exchanged dCps (ng of DNA) | IC50 (MDA-MB-231 [6]): 80 µM | IC50 (LoVo [18]): 9 µM | IC50 (P388 [7]): 7 µM | Activity [22]: 39 A570 min-1

O=C(NCCCl)Nc1ccc(I)cc1
IC50 (CHO [1]): 4.8 µM | Activity [2]: 98% | IC50 (HT-29 [3]): 3.9 µM | IC50 (K562 [4]): 2.1 µM | IC50 (L1210): 3.8 µM | Activity (MDA-MB-231 [16]): 44% | DNA damage (MDA-MB-231 [23]): 2.66 10e7 exchanged dCps (ng of DNA) | IC50 (MDA-MB-231 [6]): 5.7 µM | IC50 (LoVo [18]): 5.4 µM | IC50 (P388 [7]): 5.4 µM | Activity [22]: 3.1 A570 min-1 | Activity [8]: 100%

CNC(=O)Nc1ccc(C(C)(C)C)cc1
NA (CHO [9]): inactive | IC50 (HT-29 [3]): 196 µM | NA (K562 [24]): inactive | IC50 (L1210): 80 µM | NA (MDA-MB-231 [11]): inactive

CCNC(=O)Nc1ccc(C(C)(C)C)cc1
NA (CHO [9]): inactive | IC50 (HT-29 [3]): 83 µM | IC50 (K562 [4]): 84 µM | NA (MDA-MB-231 [11]): inactive | Activity (MDA-MB-231 [25]): 0 | Activity [26]: 0.07

CCCCCCc1ccc(NC(=O)NCCCl)cc1
IC50 (CHO [1]): 15 µM | Activity [2]: 99% | IC50 (HT-29 [3]): 12 µM | IC50 (K562 [4]): 7.1 µM | IC50 (L1210): 5 µM | Activity (MDA-MB-231 [16]): 34% | DNA damage (MDA-MB-231 [23]): 2.32 10e7 exchanged dCps (ng of DNA) | IC50 (MDA-MB-231 [6]): 15 µM | IC50 (LoVo [18]): 6.1 µM | IC50 (P388 [7]): 8.2 µM | Activity [19]: 3.1 A570 min-1 | Activity [8]: 100%
